Test results published in publication PMC9301951 (ACS Omega, 2022).

What was measured:
[1] = target: equine serum-derived BuChE (eqBuChE) (Equus caballus, UniProt P81908); assay: Cholinesterase inhibition assay, BuChE; type: biochemical, horse; conditions: read-out: BuChE inhibitory activity inhibition (%)
SK-N-SH cells = assay: Neuroprotective effect on H2O2-induced decrease in cell viability; type: cell-based; conditions: Figure 5; H2O2-treated neurons, concentrations of 0.075–0.6 μM
How it was run: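 Cells challenged with H2O2 and treated with test compound at 0.15 μM. Viability given as % of control, with control set at 100%. Recovery (%) is viability of compound-treated cells minus viability of H2O2-only cells. Data are mean ± SD, n = 3.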

[2] = target: electric eel-derived AChE (eeAChE) (Electrophorus electricus, UniProt O42275); assay: Cholinesterase inhibition assay, AChE; type: biochemical; conditions: read-out: AChE inhibitory activity inhibition (%)
Chain of electric eel-derived AChE (eeAChE) (O42275 24-633): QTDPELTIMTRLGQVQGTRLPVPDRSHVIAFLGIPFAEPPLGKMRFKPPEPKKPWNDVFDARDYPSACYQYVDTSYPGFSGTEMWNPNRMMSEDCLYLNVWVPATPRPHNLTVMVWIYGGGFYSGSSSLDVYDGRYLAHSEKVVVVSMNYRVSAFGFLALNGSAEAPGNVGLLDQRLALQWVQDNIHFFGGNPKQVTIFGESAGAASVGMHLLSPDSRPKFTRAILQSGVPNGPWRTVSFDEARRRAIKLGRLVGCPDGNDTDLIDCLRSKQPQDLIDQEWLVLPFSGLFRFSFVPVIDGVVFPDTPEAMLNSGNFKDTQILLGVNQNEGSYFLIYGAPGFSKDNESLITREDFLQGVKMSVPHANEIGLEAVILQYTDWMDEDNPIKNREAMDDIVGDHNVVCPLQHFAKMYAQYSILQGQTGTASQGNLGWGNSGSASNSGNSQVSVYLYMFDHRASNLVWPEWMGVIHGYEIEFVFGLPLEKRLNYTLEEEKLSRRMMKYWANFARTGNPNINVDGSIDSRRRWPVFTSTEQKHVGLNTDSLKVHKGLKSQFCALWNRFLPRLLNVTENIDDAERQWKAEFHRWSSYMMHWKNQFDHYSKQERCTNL

Chain of equine serum-derived BuChE (eqBuChE) (P81908 whole entry): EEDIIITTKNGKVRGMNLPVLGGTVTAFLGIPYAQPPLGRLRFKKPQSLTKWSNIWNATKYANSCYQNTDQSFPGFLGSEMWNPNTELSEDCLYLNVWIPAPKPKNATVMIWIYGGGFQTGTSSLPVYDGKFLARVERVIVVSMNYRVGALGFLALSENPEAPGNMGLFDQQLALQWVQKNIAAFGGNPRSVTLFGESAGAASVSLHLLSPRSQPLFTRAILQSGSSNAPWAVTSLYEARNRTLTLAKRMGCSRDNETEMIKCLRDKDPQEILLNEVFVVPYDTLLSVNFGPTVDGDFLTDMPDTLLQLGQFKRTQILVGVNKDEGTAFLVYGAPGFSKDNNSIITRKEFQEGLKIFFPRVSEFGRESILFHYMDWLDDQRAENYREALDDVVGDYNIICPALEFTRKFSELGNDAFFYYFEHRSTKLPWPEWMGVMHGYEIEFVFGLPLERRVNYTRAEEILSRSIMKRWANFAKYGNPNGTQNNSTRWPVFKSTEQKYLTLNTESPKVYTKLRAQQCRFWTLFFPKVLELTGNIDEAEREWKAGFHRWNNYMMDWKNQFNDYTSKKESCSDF

Compound	inhibition at 10000 µM [1] [%]	cell viability (SK-N-SH cells) [%]	inhibition at 10000 µM [2] [%]
COc1ccc2c3c1O[C@H]1C[C@@H](O)C=C[C@@]31CCN(C)C2 [galantamine]	96.21 ± 0.18		
COC(=O)C1=CO[C@@H](O)[C@@H]2C(CO)=CC[C@H]12 [genipin 1, genipin]	2.42 ± 0.18	> 78	4.94 ± 0.05
COC(=O)C1=CO[C@@H](O[C@@H]2O[C@H](CO)[C@@H](O)[C@H](O)[C@H]2O)[C@@H]2C(CO)=CC[C@H]12 [geniposide]	2.09 ± 0.18		0.73 ± 0.11
